Data as given in ChEMBL document CHEMBL1152612, “Ursolic acid derivatives induce cell cycle arrest and apoptosis in NTUB1 cells associated with reactive oxygen species” (Bioorg Med Chem, 2009).
The source made the active and inactive calls. No cut-off for these calls is given here.

Tests used:
[1] = Induction of apoptosis in human NTUB1 cells assessed as accumulation at subG1 phase at 20 uM after 48 hrs using propidium iodide staining by flow cytometry; format: functional
In short: (§1)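 NTUB1 cells plated at 8 × 10⁵ per 10 cm dish and exposed to compound for 24 or 48 h; untreated controls got medium alone. Cells trypsinized, PBS-washed and fixed overnight in ice-cold MeOH at −20 °C, then stained with 50 µg/mL propidium iodide plus RNase A. DNA content was read by flow cytometry, with apoptosis taken as sub-G1 accumulation. Three independent experiments.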

[2] = tested on: NTUB1; test: Increase in intracellular reactive oxygen species level in human NTUB1 cells at 20 uM after 48 hrs in presence of 1 mM N-acetyl-cysteine by DCFH-DA staining; format: functional, cell-based
In short: (§2)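 NTUB1 cells treated for 24 or 48 h, with or without 1 mM N-acetylcysteine. DCFH-DA (10 µM) added 30 min before harvest; cells then trypsinized, PBS-washed, and DCF green fluorescence read at once by flow cytometry through a 525 nm band-pass filter. Three independent experiments.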

[3] = Cell cycle arrest in human NTUB1 cells assessed as accumulation at G2/M phase at 40 uM after 24 hrs using propidium iodide staining by flow cytometry; format: functional, cell-based; in short: as §1
[4] = Induction of apoptosis in human NTUB1 cells assessed as accumulation at subG1 phase at 40 uM after 24 hrs using propidium iodide staining by flow cytometry; format: functional; in short: as §1
[5] = tested on: A549; test: Cytotoxicity against human A549 cells at 50 uM after 72 hrs by MTT assay; format: functional, cell-based
In short: (§3)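 Cells grown in RPMI 1640 with 10% FBS, penicillin/streptomycin and 2 mM L-glutamine at 37 °C under 5% CO₂. Seeded 1800 cells/well, left overnight, then given graded compound concentrations for 72 h; compounds diluted from DMSO, 0.1% DMSO in medium and in controls. MTT 2 mg/mL in PBS for 3 h, formazan dissolved in DMSO, absorbance 540 nm. Viability given as % of control; IC50 by median-effect analysis, mean ± SD.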

[6] = Cell cycle arrest in human NTUB1 cells assessed as accumulation at G1 phase at 10 uM after 24 hrs using propidium iodide staining by flow cytometry; format: functional, cell-based; in short: as §1
[7] = tested on: PC-3; test: Cytotoxicity against human PC3 cells at 50 uM after 72 hrs by MTT assay; format: functional, cell-based; in short: as §3
[8] = Cell cycle arrest in human NTUB1 cells assessed as accumulation at S phase at 20 uM after 24 hrs using propidium iodide staining by flow cytometry; format: functional, cell-based; in short: as §1
[9] = Cell cycle arrest in human NTUB1 cells assessed as accumulation at G1 phase at 20 uM after 48 hrs using propidium iodide staining by flow cytometry; format: functional, cell-based; in short: as §1
[10] = Cell cycle arrest in human NTUB1 cells assessed as accumulation at S phase at 10 uM after 24 hrs using propidium iodide staining by flow cytometry; format: functional, cell-based; in short: as §1
[11] = Cell cycle arrest in human NTUB1 cells assessed as accumulation at S phase at 40 uM after 24 hrs using propidium iodide staining by flow cytometry; format: functional, cell-based; in short: as §1
[12] = Cell cycle arrest in human NTUB1 cells assessed as accumulation at G2/M phase at 20 uM after 48 hrs using propidium iodide staining by flow cytometry; format: functional, cell-based; in short: as §1
[13] = Cell cycle arrest in human NTUB1 cells assessed as accumulation at G2/M phase at 20 uM after 24 hrs using propidium iodide staining by flow cytometry; format: functional, cell-based; in short: as §1
[14] = Cell cycle arrest in human NTUB1 cells assessed as accumulation at S phase at 20 uM after 48 hrs using propidium iodide staining by flow cytometry; format: functional, cell-based; in short: as §1
[15] = Cell cycle arrest in human NTUB1 cells assessed as accumulation at G2/M phase at 10 uM after 24 hrs using propidium iodide staining by flow cytometry; format: functional, cell-based; in short: as §1
[16] = tested on: NTUB1; test: Increase in intracellular reactive oxygen species level in human NTUB1 cells at 40 uM after 24 hrs by DCFH-DA staining; format: functional, cell-based; in short: as §2
[17] = Induction of apoptosis in human NTUB1 cells assessed as accumulation at subG1 phase at 40 uM after 48 hrs using propidium iodide staining by flow cytometry; format: functional; in short: as §1
[18] = Induction of apoptosis in human NTUB1 cells assessed as accumulation at subG1 phase at 20 uM after 24 hrs using propidium iodide staining by flow cytometry; format: functional; in short: as §1
[19] = Cell cycle arrest in human NTUB1 cells assessed as accumulation at G1 phase at 40 uM after 48 hrs using propidium iodide staining by flow cytometry; format: functional, cell-based; in short: as §1
[20] = Cell cycle arrest in human NTUB1 cells assessed as accumulation at S phase at 40 uM after 48 hrs using propidium iodide staining by flow cytometry; format: functional, cell-based; in short: as §1
[21] = tested on: NTUB1; test: Increase in intracellular reactive oxygen species level in human NTUB1 cells at 20 uM after 48 hrs by DCFH-DA staining; format: functional, cell-based; in short: as §2
[22] = Cell cycle arrest in human NTUB1 cells assessed as accumulation at G1 phase at 20 uM after 24 hrs using propidium iodide staining by flow cytometry; format: functional, cell-based; in short: as §1
[23] = tested on: NTUB1; test: Increase in intracellular reactive oxygen species level in human NTUB1 cells at 40 uM after 48 hrs in presence of 1 mM N-acetyl-cysteine by DCFH-DA staining; format: functional, cell-based; in short: as §2
[24] = Cell cycle arrest in human NTUB1 cells assessed as accumulation at G1 phase at 40 uM after 24 hrs using propidium iodide staining by flow cytometry; format: functional, cell-based; in short: as §1
[25] = Cell cycle arrest in human NTUB1 cells assessed as accumulation at G2/M phase at 40 uM after 48 hrs using propidium iodide staining by flow cytometry; format: functional, cell-based; in short: as §1
[26] = Induction of apoptosis in human NTUB1 cells assessed as accumulation at subG1 phase at 10 uM after 24 hrs using propidium iodide staining by flow cytometry; format: functional; in short: as §1
[27] = Cytotoxicity against human NTUB1 cells after 72 hrs by MTT assay; format: functional, cell-based; conditions: NTUB1, 72 h; in short: as §3
[28] = tested on: NTUB1; test: Increase in intracellular reactive oxygen species level in human NTUB1 cells at 40 uM after 48 hrs by DCFH-DA staining; format: functional, cell-based; in short: as §2
[29] = tested on: NTUB1; test: Increase in intracellular reactive oxygen species level in human NTUB1 cells at 40 uM after 24 hrs in presence of 1 mM N-acetyl-cysteine by DCFH-DA staining; format: functional, cell-based; in short: as §2
[30] = biological target: Tubulin (Homo sapiens) (UniProt P68371+Q9H4B7+P0DPH7+P68366+Q13509+Q71U36+P04350+Q3ZCM7+P07437+P68363+Q9BQE3+Q6PEY2+Q13885+Q9BVA1+Q9BUF5); test: Inhibition of tubulin polymerization in human NTUB1 cells assessed as blockade of microtubule assembly at 10 nM by indirect immunofluorescence staining; format: cell-based
In short: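 NTUB1 cells on coverslips were treated for 24 h, then fixed in 2% formaldehyde/PBS for 20 min and in cold methanol (−20 °C) for 3 min. Stained with anti-α-tubulin monoclonal antibody for 3 h at room temperature, then rhodamine-conjugated secondary antibody for 1 h in the dark. Mounted in 80% glycerol/PBS and examined by fluorescence microscopy.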

SMILES | Activity [3] | Activity [4] | Activity [5] | Activity [7] | Activity [8] | Activity [11] | Activity [13] | Activity [18] | Activity [22] | Activity [24] | IC50 [27] | other results
CC(C)OC(=O)[C@]12CC[C@@H](C)[C@H](C)[C@H]1C1=CC[C@@H]3[C@@]4(C)CC[C@H](O)C(C)(C)[C@@H]4CC[C@@]3(C)[C@]1(C)CC2 | 11% | 23.73% | Active | Active | 15.8% | 4.53% | 9.18% | 23.5% | 51% | 58.1% | 7.97 µM | Activity [1]: 6.73%; Activity [2]: Active; Activity [6]: 33.9%; Activity [9]: 52.1%; Activity [10]: 31.7%; Activity [12]: 16.2%; Activity [14]: 20.5%; Activity [15]: 15.3%; Activity [16]: Active; Activity [17]: 43.81%; Activity [19]: 8.53%; Activity [20]: 1.31%; Activity [21]: Active; Activity [23]: Active; Activity [25]: 1.96%; Activity [26]: 13.8%; Activity [28]: Active; Activity [29]: inactive
CC(=O)O[C@H]1C(=O)[C@@]2(C)[C@H]([C@H](OC(=O)c3ccccc3)[C@]3(O)C[C@H](OC(=O)[C@H](O)[C@@H](NC(=O)c4ccccc4)c4ccccc4)C(C)=C1C3(C)C)[C@]1(OC(C)=O)CO[C@@H]1C[C@@H]2O |  |  |  |  |  |  |  |  |  |  |  | Activity [30]: Active
C[C@H]1[C@H](C)CC[C@]2(C(=O)O)CC[C@]3(C)C(=CC[C@@H]4[C@@]5(C)CC[C@H](OC(=O)CCC(=O)O)C(C)(C)[C@@H]5CC[C@]43C)[C@H]12 | 7.36% | 61.37% | Active | Active | 18.5% | 7.51% | 24.1% | 7.27% | 13.1% | 18.9% | 8.65 µM | 
